Data as given in PMC7641749 (Nucleic Acids Research, 2020).

Experiments:
DGCR8 = assay: Co-IP of ERH and DGCR8 in DROSHA knock-out cells; format: binding, human; settings: HCT116 DROSHA knock-out cells
How it was run: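 HCT116 wild-type and DROSHA knock-out cells were grown in McCoy's 5A with 9% FBS. Proteins were boiled at 95°C for 5 min, separated on 8–16% Tris–glycine gels and transferred to PVDF. Detection was by infrared imaging or chemiluminescence.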

DROSHA = assay: Co-IP of overexpressed DROSHA with ERH; format: binding, human; settings: ectopic DROSHA co-expressed with C-terminal tail of DGCR8
How it was run: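 HEK293E cells at 50% confluence were transfected with 5 μg total of Flag-, HA- or myc-tagged plasmids using branched/linear PEI (1:1) and harvested after 2 days. Anti-Flag, anti-HA or protein G-bound anti-myc beads were incubated with lysate 1–2 h at 4°C, washed three times and eluted in SDS buffer for western blot.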

miR-144–451a = assay: ERH rescue experiment, qRT-PCR; format: cell-based, human; settings: ERH ectopically expressed in ERH-depleted HEK293E cells, shERH, n = 3
How it was run: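 HEK293E cells at 50% confluence got shERH (3′UTR-targeting) plasmid with Fugene HD for 48 h, then were trypsinized and counted. 4E5 cells were co-transfected with 2.5 μg total of shERH, pri-miRNA expression plasmid and wild-type or homodimerization-mutant ERH plasmid (1:2:2) using 5 μl Fugene HD. Total RNA was harvested 48 h later for qRT-PCR.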

With Enhancer of Rudimentary Homolog [ERH] as the substance, how does the “interaction between ERH and DGCR8” value (DGCR8) read?
Its value is “not affected by the absence of DROSHA”.

And the “interaction between DROSHA and ERH” value (DROSHA)?
The value was “could not detect meaningful interaction”.

And the “expression of miR-144” value (miR-144–451a)?
The value was “without significantly altering miR-144 expression”.

What about the “expression of miR-451a” value (miR-144–451a) of the same substance?
Its value is “increased the expression of miR-451a”.
